Calls of active or inactive are those of the source. The calls are words filed in the database; no cut-off is given here.
Legend:
Format in all cases: cell-based
[1] = Agonist activity at LXR in human HepG2 cells assessed as upregulation of SCD1 mRNA levels at 10 uM after 6 hrs by qPCR analysis
Procedure, shortened: (§1)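 HepG2 cells treated with ligand (10 μM). Total RNA was extracted with TRIZOL; 2 µg was reverse-transcribed (1 h, 42 °C). SREBP1c, FASN and SCD1 transcripts were measured by qPCR. Mean ± SD of three biological samples; ANOVA with Dunnett's test.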

[2] = Agonist activity at LXR in human U937 cells assessed as upregulation of SCD1 mRNA levels at 10 uM after 16 hrs by qPCR analysis
[3] = Agonist activity at LXR in human U937 cells assessed as upregulation of SREBP1c mRNA levels at 10 uM after 6 hrs by qPCR analysis
Procedure, shortened: (§2)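 U937 cells, 3x10⁶ in 10 ml RPMI with 10% FBS, differentiated with PMA 10 ng/ml for 72 h at 37 °C, then treated with ligand (10 μM) for 6 h. Total RNA was isolated with TRIZOL; 2 µg was reverse-transcribed for 1 h at 42 °C. Transcripts were measured by qPCR. Mean ± SD of three biological samples; ANOVA with Dunnett's test.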

[4] = species on record: Homo sapiens; test: Agonist activity at LXR in human U937 cells assessed as downregulation of LPS-induced TNFalpha mRNA expression at 10 uM after 6 hrs by qPCR analysis
Procedure, shortened: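 PMA-differentiated U937 cells (10 ng/ml PMA, 72 h) were given LPS 100 ng/ml together with compound (10 μM) for 6 h. CCL2 and TNFα mRNA were measured by qPCR after TRIZOL RNA extraction and reverse transcription. Three biological samples per group, mean ± SD.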

[5] = Agonist activity at LXR in human U937 cells assessed as upregulation of FASN mRNA levels at 10 uM after 6 hrs by qPCR analysis; procedure, shortened: as §2
[6] = Agonist activity at LXR in human U937 cells assessed as upregulation of SCD1 mRNA levels at 10 uM after 6 hrs by qPCR analysis relative to control; conditions: human, 6 h, 10 µM; procedure, shortened: as §2
[7] = Agonist activity at LXR in human HepG2 cells assessed as upregulation of SREBP1c mRNA levels at 10 uM after 6 hrs by qPCR analysis; procedure, shortened: as §1
[8] = Agonist activity at LXR in human U937 cells assessed as upregulation of FASN mRNA levels at 10 uM after 16 hrs by qPCR analysis
[9] = species on record: Homo sapiens; test: Agonist activity at LXR in human U937 cells assessed as upregulation of ABCA1 mRNA levels at 10 uM after 6 hrs by qPCR analysis; procedure, shortened: as §2
[10] = Agonist activity at LXR in human HepG2 cells assessed as upregulation of FASN mRNA levels at 10 uM after 6 hrs by qPCR analysis; procedure, shortened: as §1

For `CC(C)CC[C@@H](O)[C@@H](C)[C@H]1CC[C@H]2[C@@H]3CC=C4C[C@@H](O)CC[C@]4(C)[C@H]3CC[C@]12C` [22(R)-HYDROXYCHOLESTEROL], the Activity [1] was “Not Active”, the Activity [2] was “Not Active” and the Activity [3] was “Not Active”. The Activity [4] was “Active”, the Activity [5] was “Not Active” and the Activity [6] was “Not Active”. The Activity [7] was “Not Active”, the Activity [8] was “Not Active” and the Activity [9] was “Active”. For the same compound, the Activity [10] was “Not Active”.
